Reference: ChEMBL document CHEMBL4371057, “Hydroxamic Acid Inhibitors Provide Cross-Species Inhibition of Plasmodium M1 and M17 Aminopeptidases” (J Med Chem, 2019)
Activity calls are given as the source filed them. No cut-off for these calls is given here.

Columns and labels:
Plasmodium falciparum [1] = assay: Antimalarial activity against Plasmodium falciparum 3D7 after 72 hrs by DAPI staining-based confocal imaging analysis; type: functional, organism-based; conditions: 3D7, 72 h
Summary of the method: (§1)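 Exposed to a 16-point dose series (40 μM to 0.4 nM final, 0.4% DMSO) for 72 h at 37 °C in 90% N2/5% CO2/5% O2. DAPI-stained and imaged confocally. Two biological replicates, each with two technical repeats.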

Plasmodium falciparum [2] = assay: Antimalarial activity against Plasmodium falciparum Dd2 after 72 hrs by DAPI staining-based confocal imaging analysis; type: functional, organism-based; summary of the method: as §1
[3] = Growth inhibition of HEK293 cells at 10 uM after 72 hrs by resazurin dye based assay relative to control; type: cell-based; conditions: human, read-out: GI
Summary of the method: (§2)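 HEK293 cells kept in DMEM with 10% FBS. Exposed to compounds for 72 h at 37 °C, 5% CO2, using the same dilution scheme as the parasite assay (top 40 μM). Medium then replaced with 44 μM resazurin, and fluorescence (530/595 nm) read after 5–6 h.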

Plasmodium falciparum [4] = assay: Reversible inhibition of Plasmodium falciparum C-terminal His6-tagged M17 aminopeptidase (85 to 605 residues) expressed in Escherichia coli BL21(DE3) assessed as enzyme activity recovery at 150 uM preincubated followed by compound washout for 5 hrs and subsequent L-leucine-7-amido-4-methylcoumarin substrate addition by fluorescence assay
Summary of the method: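 Pf-M17 (20 μM) was incubated overnight at 4 °C with 150 μM compound, 150 μM bestatin, 2 mM EDTA, or buffer (50 mM HEPES pH 8, 300 mM NaCl). It was then washed by repeated 10-fold concentration/dilution for up to 7 h, incubated 10 min in 1 mM MnCl2, 100 mM Tris pH 8.0, given 25 μM Leu-AMC (final), and fluorescence followed for 30 min.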

[5] = biological target: 72 kDa type IV collagenase (Homo sapiens, UniProt P08253); assay: Inhibition of MMP2 (unknown origin) preincubated for 1 hr followed by (QF)-24 substrate addition measured at 1 min time interval for 1 hr by fluorescence assay
[6] = biological target: Matrix metalloproteinase-9 (Homo sapiens, UniProt P14780); assay: Inhibition of MMP9 (unknown origin) preincubated for 1 hr followed by (QF)-24 substrate addition measured at 1 min time interval for 1 hr by fluorescence assay
[7] = biological target: Neutrophil collagenase (Homo sapiens) (UniProt P22894); assay: Inhibition of MMP8 (unknown origin) preincubated for 1 hr followed by (QF)-24 substrate addition measured at 1 min time interval for 1 hr by fluorescence assay
Summary of the method: (§3)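 MMPs were activated with 1 mM 4-aminophenylmercuric acetate (50 mM HEPES, 150 mM NaCl, 5 mM CaCl2, pH 7.0, 1 h, rt). 1 μM QF24 was added at 37 °C and read at 320/405 nm every minute for 1 h. IC50 from a four-parameter Hill fit; three independent experiments.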

[8] = biological target: T1, Matrilysin (Homo sapiens) (UniProt P09237); assay: Inhibition of MMP7 (unknown origin) preincubated for 1 hr followed by (QF)-24 substrate addition measured at 1 min time interval for 1 hr by fluorescence assay; summary of the method: as §3
T1 sequence (whole entry): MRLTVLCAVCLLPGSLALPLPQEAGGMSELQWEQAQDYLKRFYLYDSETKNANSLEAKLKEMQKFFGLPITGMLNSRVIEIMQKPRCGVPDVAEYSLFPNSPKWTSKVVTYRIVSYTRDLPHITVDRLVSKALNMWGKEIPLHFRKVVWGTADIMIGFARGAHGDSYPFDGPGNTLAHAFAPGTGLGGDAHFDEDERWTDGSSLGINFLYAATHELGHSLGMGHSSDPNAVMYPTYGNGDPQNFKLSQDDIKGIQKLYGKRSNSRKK

[9] = Inhibition of Plasmodium falciparum C-terminal His6-tagged M1 aminopeptidase (195 to 1085 residues) expressed in Escherichia coli BL21(DE3) preincubated for 20 mins followed by L-leucine-7-amido-4-methylcoumarin addition by Morrison equation analysis
Summary of the method: (§4)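 Recombinant enzymes (Ni-NTA then size exclusion) were preincubated 20 min with inhibitor in 100 mM Tris-HCl pH 8.0, with 2 mM CoCl2 for Pf-M17 and 1 mM for Pv-M17. Leu-AMC substrate: 20 μM (Pf-M1), 40 μM (Pv-M1), 10 μM (both M17). Read at 37 °C, 355/460 nm, to steady-state velocity. Ki from a Morrison tight-binding fit; biological triplicate from three protein preparations.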

[10] = Inhibition of Plasmodium vivax C-terminal His6-tagged M1 aminopeptidase (195 to 1097 residues) expressed in Escherichia coli BL21(DE3) preincubated for 20 mins followed by L-leucine-7-amido-4-methylcoumarin addition by Morrison equation analysis; summary of the method: as §4
[11] = Inhibition of Plasmodium falciparum C-terminal His6-tagged M17 aminopeptidase (85 to 605 residues) expressed in Escherichia coli BL21(DE3) preincubated for 20 mins followed by L-leucine-7-amido-4-methylcoumarin addition by Morrison equation analysis; summary of the method: as §4
[12] = Inhibition of Plasmodium vivax C-terminal His6-tagged M17 aminopeptidase (203 to 621 residues) expressed in Escherichia coli BL21(DE3) preincubated for 20 mins followed by L-leucine-7-amido-4-methylcoumarin addition by Morrison equation analysis; summary of the method: as §4
[13] = Growth inhibition of HEK293 cells at 40 uM after 72 hrs by resazurin dye based assay relative to control; type: cell-based; conditions: human, read-out: GI; summary of the method: as §2
[14] = Selectivity ratio of Ki for Plasmodium falciparum C-terminal His6-tagged M1 aminopeptidase (195 to 1085 residues) expressed in Escherichia coli BL21(DE3) to Ki for Plasmodium vivax C-terminal His6-tagged M1 aminopeptidase (195 to 1097 residues) expressed in Escherichia coli BL21(DE3)
[15] = Cytotoxicity against HEK293 cells after 72 hrs by resazurin dye based assay; type: cell-based; conditions: human; summary of the method: as §2
[16] = Selectivity index, ratio of CC50 for HEK293 cells to IC50 for Plasmodium falciparum 3D7; type: toxicity; conditions: human, read-out: Ratio CC50/IC50
Plasmodium falciparum [17] = conditions: 2 mM
[18] = Plasmodium falciparum, Dd2, 72 h, read-out: IC50

Chain of Neutrophil collagenase (Homo sapiens) (P22894 101-467 limits assumed): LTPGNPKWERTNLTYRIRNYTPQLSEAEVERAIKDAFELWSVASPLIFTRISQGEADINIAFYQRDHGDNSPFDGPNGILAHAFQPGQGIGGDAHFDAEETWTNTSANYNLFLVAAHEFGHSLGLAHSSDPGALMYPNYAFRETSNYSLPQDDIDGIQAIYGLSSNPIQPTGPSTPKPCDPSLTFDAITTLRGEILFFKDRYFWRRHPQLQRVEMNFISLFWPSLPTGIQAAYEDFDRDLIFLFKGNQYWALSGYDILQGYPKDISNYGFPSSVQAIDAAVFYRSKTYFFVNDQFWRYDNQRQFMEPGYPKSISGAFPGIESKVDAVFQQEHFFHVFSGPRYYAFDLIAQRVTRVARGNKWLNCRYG
Chain of 72 kDa type IV collagenase (P08253 whole entry): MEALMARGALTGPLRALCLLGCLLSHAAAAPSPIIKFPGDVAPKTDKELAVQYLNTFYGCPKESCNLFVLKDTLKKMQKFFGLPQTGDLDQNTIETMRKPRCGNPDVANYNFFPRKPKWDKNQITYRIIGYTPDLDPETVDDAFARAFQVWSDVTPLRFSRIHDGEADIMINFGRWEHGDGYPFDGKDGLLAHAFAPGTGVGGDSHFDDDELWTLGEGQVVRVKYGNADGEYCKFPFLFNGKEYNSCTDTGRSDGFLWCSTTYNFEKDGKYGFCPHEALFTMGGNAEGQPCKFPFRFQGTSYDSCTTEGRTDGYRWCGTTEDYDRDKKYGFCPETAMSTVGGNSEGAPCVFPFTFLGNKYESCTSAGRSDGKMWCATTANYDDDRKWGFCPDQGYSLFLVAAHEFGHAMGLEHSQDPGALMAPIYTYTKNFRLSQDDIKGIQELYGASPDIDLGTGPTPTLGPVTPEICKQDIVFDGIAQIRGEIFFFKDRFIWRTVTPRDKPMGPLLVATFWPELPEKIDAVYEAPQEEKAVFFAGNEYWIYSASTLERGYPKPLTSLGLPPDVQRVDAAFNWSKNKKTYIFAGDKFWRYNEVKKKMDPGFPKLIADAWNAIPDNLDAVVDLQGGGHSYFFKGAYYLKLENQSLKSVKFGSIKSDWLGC
Chain of Matrix metalloproteinase-9 (P14780 whole entry): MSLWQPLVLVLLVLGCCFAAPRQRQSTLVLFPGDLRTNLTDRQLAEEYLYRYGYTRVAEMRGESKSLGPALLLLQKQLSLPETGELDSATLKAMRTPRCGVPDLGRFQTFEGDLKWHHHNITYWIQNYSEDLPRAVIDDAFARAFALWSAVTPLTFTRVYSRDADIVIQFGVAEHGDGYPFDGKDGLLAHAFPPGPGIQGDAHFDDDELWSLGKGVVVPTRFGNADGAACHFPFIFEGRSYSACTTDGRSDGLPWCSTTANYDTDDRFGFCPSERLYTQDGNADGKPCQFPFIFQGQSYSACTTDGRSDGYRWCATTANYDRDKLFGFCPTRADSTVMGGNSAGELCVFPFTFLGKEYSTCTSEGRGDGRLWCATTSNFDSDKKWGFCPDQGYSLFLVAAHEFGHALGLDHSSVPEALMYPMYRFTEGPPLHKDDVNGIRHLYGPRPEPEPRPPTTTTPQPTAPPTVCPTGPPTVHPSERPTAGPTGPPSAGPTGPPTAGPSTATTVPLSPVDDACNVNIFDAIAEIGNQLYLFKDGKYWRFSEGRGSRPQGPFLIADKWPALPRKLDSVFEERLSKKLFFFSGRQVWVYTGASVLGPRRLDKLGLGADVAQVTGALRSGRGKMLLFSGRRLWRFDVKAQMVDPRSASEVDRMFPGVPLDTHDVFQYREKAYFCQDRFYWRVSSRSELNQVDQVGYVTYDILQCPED

Row | Compound | IC50 (Plasmodium falciparum [1]) [nM] | IC50 (Plasmodium falciparum [2]; [18]) [nM] | inhibition at 72 h, 10 µM [3] [%] | Ki [9] [nM] | Ki [10] [nM] | Ki [11] [nM] | Ki [12] [nM] | inhibition at 72 h, 40 µM [13] [%] | Ratio Ki [14] | also measured
1 | C[C@H]1[C@@H](O)O[C@@H]2O[C@@]3(C)CC[C@H]4[C@H](C)CC[C@@H]1[C@@]24OO3 [ARTENIMOL] | 0.5 | 0.4 | 31 | – | – | – | – | – | – | –
2 | CC(C)C[C@H](NC(=O)[C@@H](O)[C@H](N)Cc1ccccc1)C(=O)O | – | – | – | – | – | – | – | – | – | inhibition (Plasmodium falciparum [4]): Active
3 | CC(C)C[C@@H](C(=O)N[C@H](C(=O)OC1CCCC1)c1ccccc1)C(O)C(=O)NO (some centres not stated) | – | – | – | – | – | – | – | – | – | IC50 [5]: 190 nM; IC50 [6]: 1500 nM; inhibition [7]: Active; inhibition [8]: Active
4 | O=C(CC1CCC1)NC(C(=O)NO)c1ccc(-c2cc(F)c(F)c(F)c2)cc1 (configuration not stated) | 55.4 | 29.2 | 6.3 | 177 | 2.85 | 306 | 75.6 | 5.6 | 62.1 | –
5 | O=C(NO)[C@@H](NC(=O)[C@@H](F)C(F)(F)F)c1ccc(-c2cc(F)c(F)c(F)c2)cc1 (racemic) | – | – | – | 1490 | 211 | 2190 | 1240 | – | 10 | –
6 | O=C(NO)C(NC(=O)C(F)(F)C(F)(F)F)c1ccc(-c2cc(F)c(F)c(F)c2)cc1 (configuration not stated) | – | – | – | 815 | 90 | 200 | 97.5 | – | 10 | –
7 | CCN(CC)CCCC(C)Nc1ccnc2cc(Cl)ccc12 (configuration not stated) [CHLOROQUINE] | – | – | 17.3 | – | – | – | – | 57 | – | CC50 at 72 h [15]: ≥ 20000 nM
8 | O=C(NC(C(=O)NO)c1ccc(-c2cc(F)c(F)c(F)c2)cc1)C1CCCC1 (configuration not stated) | – | – | – | 285 | 13.1 | 300 | 336 | – | 10 | –
9 | COc1ccc2nc3cc(Cl)ccc3c(Nc3cc(CN4CCCC4)c(O)c(CN4CCCC4)c3)c2n1 [PYRONARIDINE] | 7 | 7.9 | 102 | – | – | – | – | 95.6 | – | CC50 at 72 h [15]: 3550 nM; selectivity ratio [16]: 507
10 | O=C(NC(C(=O)NO)c1ccc(-c2cc(F)c(F)c(F)c2)cc1)C1CCOCC1 (configuration not stated) | – | – | – | 431 | 159 | 290 | 494 | – | 10 | –
11 | O=C(CC1CC2CCC1C2)NC(C(=O)NO)c1ccc(-c2cc(F)c(F)c(F)c2)cc1 (configuration not stated) | 220 | 120 | 0.6 | 136 | 12.7 | 127 | 93.1 | 19.7 | 10 | –
12 | O=C(CC(F)(F)F)NC(C(=O)NO)c1ccc(-c2cc(F)c(F)c(F)c2)cc1 (configuration not stated) | – | – | – | 537 | 149 | 999 | 1050 | – | 10 | –
13 | C[C@H]1[C@H](OC(=O)CCC(=O)O)O[C@@H]2O[C@@]3(C)CC[C@H]4[C@H](C)CC[C@@H]1[C@@]24OO3 [ARTESUNATE] | 1.6 | 1 | 42.3 | – | – | – | – | – | – | –
14 | CCc1nc(N)nc(N)c1-c1ccc(Cl)cc1 [PYRIMETHAMINE] | 5.1 | – | 34.4 | – | – | – | – | 53.7 | – | IC50 (Plasmodium falciparum [2]): Not Active; CC50 at 72 h [15]: ≥ 20000 nM; selectivity ratio [16]: ≥ 1960
15 | CCC(=O)NC(C(=O)NO)c1ccc(-c2cc(F)c(F)c(F)c2)cc1 (configuration not stated) | – | – | – | 913 | 66.3 | 158 | 108 | – | 10 | –
16 | O=C(NC(C(=O)NO)c1ccc(-c2cc(F)c(F)c(F)c2)cc1)C1CCCCC1 (configuration not stated) | – | – | – | 818 | 37.6 | 195 | 178 | – | 10 | –
17 | CNC(=O)[C@@H](NC(=O)[C@H](CC(C)C)[C@H](O)C(=O)NO)C(C)(C)C | – | – | – | – | – | – | – | – | – | inhibition [7]: Active; inhibition [8]: Active
18 | O=C(NC(C(=O)NO)c1ccc(-c2cc(F)c(F)c(F)c2)cc1)C1CCC1 (configuration not stated) | 126 | 120 | 6 | 236 | 29.8 | 185 | 371 | 48.2 | 10 | selectivity ratio [16]: ≥ 158
19 | O=C(CC1CC1)NC(C(=O)NO)c1ccc(-c2cc(F)c(F)c(F)c2)cc1 (configuration not stated) | 136 | 109 | 6.4 | 202 | 17.9 | 270 | 303 | 37.6 | 10 | –
20 | CC(C)C(=O)NC(C(=O)NO)c1ccc(-c2cc(F)c(F)c(F)c2)cc1 (configuration not stated) | – | – | – | 417 | 38.9 | 426 | 325 | – | 10 | –
21 | COc1ccc(C[C@H](N)C(=O)N[C@H]2[C@@H](O)[C@H](n3cnc4c(N(C)C)ncnc43)O[C@@H]2CO)cc1 [PUROMYCIN] | 111 | 107 | 105 | – | – | – | – | 105 | – | CC50 at 72 h [15]: 500 nM; selectivity ratio [16]: 4.5
22 | O=C(CC1CCCCC1)NC(C(=O)NO)c1ccc(-c2cc(F)c(F)c(F)c2)cc1 (configuration not stated) | – | – | – | 812 | 13.2 | 288 | 148 | – | 10 | –
23 | O=C(O)CN(CCN(CC(=O)O)CC(=O)O)CC(=O)O | – | – | – | – | – | – | – | – | – | inhibition (Plasmodium falciparum [17]): Active
24 | O=C(NC(C(=O)NO)c1ccc(-c2cc(F)c(F)c(F)c2)cc1)C1CC1 (configuration not stated) | – | – | – | 532 | 90.6 | 492 | 572 | – | 10 | –
25 | O=C(N[C@@H](C(=O)NO)c1ccc(-c2cc(F)c(F)c(F)c2)cc1)[C@@H](F)C(F)(F)F (racemic) | – | – | – | 257 | 11.2 | 814 | 382 | – | 10 | –
26 | O=C(CC1CCCC1)NC(C(=O)NO)c1ccc(-c2cc(F)c(F)c(F)c2)cc1 (configuration not stated) | 168 | 125 | 3.1 | 216 | 7.58 | 138 | 211 | -1 | 28.5 | –
27 | CC(C)(C)C(=O)NC(C(=O)NO)c1ccc(-c2cc(F)c(F)c(F)c2)cc1 (configuration not stated) | 83.1 | 81.7 | 1.1 | 331 | 14.1 | 147 | 74.8 | 80.7 | 10 | CC50 at 72 h [15]: ≥ 20000 nM; selectivity ratio [16]: ≥ 241
